SMILES strings stand for the structures. Converted amounts (≈) assume the structure as drawn. Bounds are passed on as bounds.

Here are results for 16 compounds from ChEMBL document CHEMBL1136943, “Nocathiacin analogs: Synthesis and antibacterial activity of novel water-soluble amides” (Bioorg Med Chem Lett, 2009).

A short description of series [1]: Aqueous solubility by lyophilization solubility assay. It counts as physicochemical. The gist of the method: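 Amorphous powders from lyophilized material, as TFA salts; aqueous solubility measured by nephelometry.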
The test system of another series is Enterococcus faecalis. Kind of series: Antibacterial activity against Enterococcus faecalis C21560 in liquid culture by turbidity method. It counts as functional. The gist of the method: (§1)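 MIC is the lowest concentration giving 100% inhibition of bacterial growth in liquid culture, read by turbidity.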
The test system of another series is Staphylococcus aureus. Description: Antibacterial activity against Staphylococcus aureus MB2865 in liquid culture by turbidity method. The class given is functional. The gist of the method: as §1
A further series deals with Streptococcus pneumoniae. Kind of series: Antibacterial activity against Streptococcus pneumoniae CL2883 in liquid culture by turbidity method. It counts as functional. The gist of the method:
as §1

By solubility is commonly meant the dissolved amount per volume that the medium holds. Read a high solubility as a readily soluble substance. For `CO/C(C)=C1/NC(=O)[C@H]([C@@H](C)O)NC(=O)c2csc(n2)-c2cc(O)c(-c3nc(C(=O)N(C)CCN(C)C)cs3)nc2-c2csc(n2)[C@@H]2COC(=O)c3c4c5c(cccc5n3O)COC(=O)[C@@H](O[C@H]3C[C@](C)(O)[C@H](N(C)C)[C@H](C)O3)[C@@H](OC4)[C@H](NC(=O)c3csc1n3)c1nc(cs1)C(=O)N2.O=C(O)C(F)(F)F`, in series [1], the solubility is above 10000 µg/mL.
On to `CO/C(C)=C1/NC(=O)[C@H]([C@@H](C)O)NC(=O)c2csc(n2)-c2cc(O)c(-c3nc(C(=O)N4CCN(C)CC4)cs3)nc2-c2csc(n2)[C@@H]2COC(=O)c3c4c5c(cccc5n3O)COC(=O)[C@@H](O[C@H]3C[C@](C)(O)[C@H](N(C)C)[C@H](C)O3)[C@@H](OC4)[C@H](NC(=O)c3csc1n3)c1nc(cs1)C(=O)N2.O=C(O)C(F)(F)F`, for which the solubility in series [1] is above 10000 µg/mL.
Same read-out and setting: the figure for `CO/C(C)=C1/NC(=O)[C@H]([C@@H](C)O)NC(=O)c2csc(n2)-c2cc(O)c(-c3nc(C(=O)NCCN)cs3)nc2-c2csc(n2)[C@@H]2COC(=O)c3c4c5c(cccc5n3O)COC(=O)[C@@H](O[C@H]3C[C@](C)(O)[C@H](N(C)C)[C@H](C)O3)[C@@H](OC4)[C@H](NC(=O)c3csc1n3)c1nc(cs1)C(=O)N2.O=C(O)C(F)(F)F` is above 10000 µg/mL.
The MIC is the least concentration at which growth counts as inhibited. A lower MIC goes with greater potency. For the compound `CO/C(C)=C1/NC(=O)[C@H]([C@@H](C)O)NC(=O)c2csc(n2)-c2cc(O)c(-c3nc(C(=O)NCCN)cs3)nc2-c2csc(n2)[C@@H]2COC(=O)c3c4c5c(cccc5n3O)COC(=O)[C@@H](O[C@H]3C[C@](C)(O)[C@H](N(C)C)[C@H](C)O3)[C@@H](OC4)[C@H](NC(=O)c3csc1n3)c1nc(cs1)C(=O)N2`, the minimal inhibitory concentration (MIC) is 2 µg/mL (≈ 1.42 µM) against Enterococcus faecalis, 0.5 µg/mL (≈ 0.354 µM) with Staphylococcus aureus and 0.06 µg/mL (≈ 0.0425 µM) with Streptococcus pneumoniae.
The matching figures for `CO/C(C)=C1/NC(=O)[C@H]([C@@H](C)O)NC(=O)c2csc(n2)-c2cc(O)c(-c3nc(C(=O)NCCNC(N)=O)cs3)nc2-c2csc(n2)[C@@H]2COC(=O)c3c4c5c(cccc5n3O)COC(=O)[C@@H](O[C@H]3C[C@](C)(O)[C@H](N(C)C)[C@H](C)O3)[C@@H](OC4)[C@H](NC(=O)c3csc1n3)c1nc(cs1)C(=O)N2`: 0.5 µg/mL (≈ 0.344 µM), 0.06 µg/mL (≈ 0.0412 µM) and 0.0075 µg/mL (≈ 0.00516 µM).
In series [1], `C=C(NC(=O)c1csc(-c2nc3c(cc2O)-c2nc(cs2)C(=O)N[C@@H]([C@@H](C)O)C(=O)N/C(=C(\C)OC)c2nc(cs2)C(=O)N[C@@H]2c4nc(cs4)C(=O)N[C@@H](COC(=O)c4c5c6c(cccc6n4O)COC(=O)[C@@H](O[C@H]4C[C@](C)(O)[C@H](N(C)C)[C@H](C)O4)[C@H]2OC5)c2nc-3cs2)n1)C(N)=O.O=C(O)C(F)(F)F` [NOCATHIACIN I] yielded a solubility of 340 µg/mL.
Turning to `CO/C(C)=C1/NC(=O)[C@H]([C@@H](C)O)NC(=O)c2csc(n2)-c2cc(O)c(-c3nc(C(=O)NCCNC(=O)c4cc(O)cc(O)c4)cs3)nc2-c2csc(n2)[C@@H]2COC(=O)c3c4c5c(cccc5n3O)COC(=O)[C@@H](O[C@H]3C[C@](C)(O)[C@H](N(C)C)[C@H](C)O3)[C@@H](OC4)[C@H](NC(=O)c3csc1n3)c1nc(cs1)C(=O)N2`, the MIC against Enterococcus faecalis and with Staphylococcus aureus was above 1 µg/mL each time.
On to `CO/C(C)=C1/NC(=O)[C@H]([C@@H](C)O)NC(=O)c2csc(n2)-c2cc(O)c(-c3nc(C(=O)N4CCN(CC(=O)N(C)C)CC4)cs3)nc2-c2csc(n2)[C@@H]2COC(=O)c3c4c5c(cccc5n3O)COC(=O)[C@@H](O[C@H]3C[C@](C)(O)[C@H](N(C)C)[C@H](C)O3)[C@@H](OC4)[C@H](NC(=O)c3csc1n3)c1nc(cs1)C(=O)N2`, for which the figures for the MIC against Enterococcus faecalis, against Staphylococcus aureus and in the series with Streptococcus pneumoniae were 0.25 µg/mL (≈ 0.164 µM), 0.12 µg/mL (≈ 0.0788 µM) and 0.0038 µg/mL (≈ 0.0025 µM), respectively.
The matching figures for `CO/C(C)=C1/NC(=O)[C@H]([C@@H](C)O)NC(=O)c2csc(n2)-c2cc(O)c(-c3nc(C(=O)NCCNCC(O)CO)cs3)nc2-c2csc(n2)[C@@H]2COC(=O)c3c4c5c(cccc5n3O)COC(=O)[C@@H](O[C@H]3C[C@](C)(O)[C@H](N(C)C)[C@H](C)O3)[C@@H](OC4)[C@H](NC(=O)c3csc1n3)c1nc(cs1)C(=O)N2` (stereo not given in full): 2 µg/mL (≈ 1.35 µM), 0.5 µg/mL (≈ 0.337 µM) and 0.125 µg/mL (≈ 0.0841 µM).
For `CO/C(C)=C1/NC(=O)[C@H]([C@@H](C)O)NC(=O)c2csc(n2)-c2cc(O)c(-c3nc(C(=O)NCCNCC(O)CO)cs3)nc2-c2csc(n2)[C@@H]2COC(=O)c3c4c5c(cccc5n3O)COC(=O)[C@@H](O[C@H]3C[C@](C)(O)[C@H](N(C)C)[C@H](C)O3)[C@@H](OC4)[C@H](NC(=O)c3csc1n3)c1nc(cs1)C(=O)N2.O=C(O)C(F)(F)F` (stereo not given in full), in series [1], the solubility was 10000 µg/mL.
On the same count and under the same terms, to `CO/C(C)=C1/NC(=O)[C@H]([C@@H](C)O)NC(=O)c2csc(n2)-c2cc(O)c(-c3nc(C(=O)NCC(=O)N4CCN(C)CC4)cs3)nc2-c2csc(n2)[C@@H]2COC(=O)c3c4c5c(cccc5n3O)COC(=O)[C@@H](O[C@H]3C[C@](C)(O)[C@H](N(C)C)[C@H](C)O3)[C@@H](OC4)[C@H](NC(=O)c3csc1n3)c1nc(cs1)C(=O)N2.O=C(O)C(F)(F)F` belongs above 10000 µg/mL; to `CO/C(C)=C1/NC(=O)[C@H]([C@@H](C)O)NC(=O)c2csc(n2)-c2cc(O)c(-c3nc(C(=O)NCCN(C)C)cs3)nc2-c2csc(n2)[C@@H]2COC(=O)c3c4c5c(cccc5n3O)COC(=O)[C@@H](O[C@H]3C[C@](C)(O)[C@H](N(C)C)[C@H](C)O3)[C@@H](OC4)[C@H](NC(=O)c3csc1n3)c1nc(cs1)C(=O)N2.O=C(O)C(F)(F)F`, above 10000 µg/mL.
Same read-out and setting: the figure for `CO/C(C)=C1/NC(=O)[C@H]([C@@H](C)O)NC(=O)c2csc(n2)-c2cc(O)c(-c3nc(C(=O)NCCNC(=O)CN(C)C)cs3)nc2-c2csc(n2)[C@@H]2COC(=O)c3c4c5c(cccc5n3O)COC(=O)[C@@H](O[C@H]3C[C@](C)(O)[C@H](N(C)C)[C@H](C)O3)[C@@H](OC4)[C@H](NC(=O)c3csc1n3)c1nc(cs1)C(=O)N2.O=C(O)C(F)(F)F` is above 10000 µg/mL; for `CO/C(C)=C1/NC(=O)[C@H]([C@@H](C)O)NC(=O)c2csc(n2)-c2cc(O)c(-c3nc(C(=O)NCCNC(N)=O)cs3)nc2-c2csc(n2)[C@@H]2COC(=O)c3c4c5c(cccc5n3O)COC(=O)[C@@H](O[C@H]3C[C@](C)(O)[C@H](N(C)C)[C@H](C)O3)[C@@H](OC4)[C@H](NC(=O)c3csc1n3)c1nc(cs1)C(=O)N2.O=C(O)C(F)(F)F` it is below 10000 µg/mL; for `CO/C(C)=C1/NC(=O)[C@H]([C@@H](C)O)NC(=O)c2csc(n2)-c2cc(O)c(-c3nc(C(=O)NCCNC(=O)CN4CCOCC4)cs3)nc2-c2csc(n2)[C@@H]2COC(=O)c3c4c5c(cccc5n3O)COC(=O)[C@@H](O[C@H]3C[C@](C)(O)[C@H](N(C)C)[C@H](C)O3)[C@@H](OC4)[C@H](NC(=O)c3csc1n3)c1nc(cs1)C(=O)N2.O=C(O)C(F)(F)F` it is above 10000 µg/mL.
The same measure, in the same setting: the figure for `CO/C(C)=C1/NC(=O)[C@H]([C@@H](C)O)NC(=O)c2csc(n2)-c2cc(O)c(-c3nc(C(=O)N4CCN(CC(=O)N(C)C)CC4)cs3)nc2-c2csc(n2)[C@@H]2COC(=O)c3c4c5c(cccc5n3O)COC(=O)[C@@H](O[C@H]3C[C@](C)(O)[C@H](N(C)C)[C@H](C)O3)[C@@H](OC4)[C@H](NC(=O)c3csc1n3)c1nc(cs1)C(=O)N2.O=C(O)C(F)(F)F` is above 10000 µg/mL.
